Experimental data reported in article PMC2077835 (Drug metabolism and disposition: the biological fate of …, 2006).

Legend:
CYP2C9 [1] = biological target: T1, CYP2C9 (Homo sapiens, UniProt P11712); test: Inhibition of P450 activities by DB289: diclofenac 4′-hydroxylation; type: in vitro ADME; conditions: 3.0 μM DB289, pooled HLMs 0.25 mg/ml
Summary of the method: (§1)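 Test compound (3.0 μM) was preincubated 0 and 15 min with pooled microsomes (0.25 mg/ml) and 2 mM NADPH (final concentrations). A P450-selective marker substrate was then added and marker activity measured. Reference selective chemical inhibitors were run for comparison (none for CYP4A11). Solvent-only controls.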

CYP2D6 = CYP2D6 (Homo sapiens, UniProt P10635); test: DB289 consumption by recombinant CYP2D6; type: in vitro ADME; conditions: 3.0 μM DB289, 50 pmol/ml P450, 15 min
Chain of CYP2D6 (P10635 whole entry): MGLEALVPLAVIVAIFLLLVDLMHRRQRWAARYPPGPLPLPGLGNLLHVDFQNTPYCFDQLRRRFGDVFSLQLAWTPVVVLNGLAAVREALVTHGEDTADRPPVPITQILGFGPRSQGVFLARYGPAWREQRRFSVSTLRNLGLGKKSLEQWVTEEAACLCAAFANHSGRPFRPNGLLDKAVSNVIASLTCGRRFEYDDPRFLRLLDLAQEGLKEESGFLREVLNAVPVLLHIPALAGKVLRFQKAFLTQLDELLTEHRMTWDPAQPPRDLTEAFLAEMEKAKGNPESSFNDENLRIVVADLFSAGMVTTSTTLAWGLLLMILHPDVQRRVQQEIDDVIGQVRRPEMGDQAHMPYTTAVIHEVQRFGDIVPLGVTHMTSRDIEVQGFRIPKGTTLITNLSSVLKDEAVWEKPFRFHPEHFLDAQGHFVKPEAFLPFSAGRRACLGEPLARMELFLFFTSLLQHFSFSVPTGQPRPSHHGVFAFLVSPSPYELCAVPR
Summary of the method: (§2)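 Baculovirus-insect-cell Supersomes coexpressing human P450 with NADPH-P450 reductase; the CYP2E1 enzyme also had cytochrome b5. 3.0 μM substrate, 50 pmol/ml P450 (100 pmol/ml for CYP2C8 and CYP2C9), in 100 mM phosphate pH 7.4 with 3.3 mM MgCl2 and 1 mM NADPH, 37°C, 15 min. Quenched in ice-cold acidified acetonitrile with deuterated internal standard, then LC/MS/MS. Percent consumed relative to 0 min; control Supersomes; duplicates.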

CYP2C9 [2] = biological target: T1, CYP2C9; test: DB289 consumption by recombinant CYP2C9; type: in vitro ADME; conditions: 3.0 μM DB289, 100 pmol/ml P450, 15 min
Summary of the method: as §2

recombinant human CYP2B6 = recombinant human CYP2B6 (Homo sapiens, UniProt P20813); test: DB289 consumption by recombinant CYP2B6; type: in vitro ADME; conditions: 3.0 μM DB289, 50 pmol/ml P450, 15 min
Chain of recombinant human CYP2B6 (P20813 whole entry): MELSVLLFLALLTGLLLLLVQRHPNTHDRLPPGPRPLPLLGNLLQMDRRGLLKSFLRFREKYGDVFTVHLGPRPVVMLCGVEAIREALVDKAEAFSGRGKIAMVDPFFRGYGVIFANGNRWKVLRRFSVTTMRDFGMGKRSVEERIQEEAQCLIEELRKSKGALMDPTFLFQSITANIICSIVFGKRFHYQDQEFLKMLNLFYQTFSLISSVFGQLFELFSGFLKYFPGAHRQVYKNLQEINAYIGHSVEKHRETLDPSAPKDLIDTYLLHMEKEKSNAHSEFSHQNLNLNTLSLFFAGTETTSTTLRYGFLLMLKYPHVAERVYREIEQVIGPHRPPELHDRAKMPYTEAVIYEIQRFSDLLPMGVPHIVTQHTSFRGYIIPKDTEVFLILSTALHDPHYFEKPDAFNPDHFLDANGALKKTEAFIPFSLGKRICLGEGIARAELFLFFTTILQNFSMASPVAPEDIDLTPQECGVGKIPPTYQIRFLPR
Summary of the method: as §2

CYP3A4/5 = test: Inhibition of P450 activities by DB289: testosterone 6β-hydroxylation; type: in vitro ADME, human; conditions: 3.0 μM DB289, pooled HLMs 0.25 mg/ml
Summary of the method: as §1

recombinant human CYP1B1 = recombinant human CYP1B1 (Homo sapiens, UniProt Q16678); test: DB289 consumption by recombinant CYP1B1; type: in vitro ADME; conditions: 3.0 μM DB289, 50 pmol/ml P450, 15 min
Summary of the method: as §2

recombinant human CYP3A7 = recombinant human CYP3A7 (Homo sapiens, UniProt P24462); test: DB289 consumption by recombinant CYP3A7; type: in vitro ADME; conditions: 3.0 μM DB289, 50 pmol/ml P450, 15 min
Chain of recombinant human CYP3A7 (P24462 whole entry): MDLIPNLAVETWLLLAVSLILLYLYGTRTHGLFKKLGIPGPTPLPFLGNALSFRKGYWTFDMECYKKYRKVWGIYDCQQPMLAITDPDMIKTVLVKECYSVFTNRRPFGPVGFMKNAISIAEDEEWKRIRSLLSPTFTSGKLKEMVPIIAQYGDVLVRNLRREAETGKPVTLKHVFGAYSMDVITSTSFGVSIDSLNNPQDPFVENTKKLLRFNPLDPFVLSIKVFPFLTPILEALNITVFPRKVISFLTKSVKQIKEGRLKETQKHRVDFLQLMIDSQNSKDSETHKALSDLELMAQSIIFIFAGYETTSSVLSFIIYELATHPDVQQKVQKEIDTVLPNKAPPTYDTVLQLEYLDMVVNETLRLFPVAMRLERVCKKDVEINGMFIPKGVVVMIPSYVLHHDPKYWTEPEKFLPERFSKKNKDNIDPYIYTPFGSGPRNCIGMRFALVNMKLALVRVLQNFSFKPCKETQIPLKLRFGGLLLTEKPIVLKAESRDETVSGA
Summary of the method: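 A second recombinant panel (Supersomes; the CYP2J2, CYP3A7 and CYP4F forms coexpressed with reductase and cytochrome b5). Each enzyme was incubated alone with 3.0 μM substrate and NADPH in pH 7.4 phosphate/MgCl2 at 37°C for 15 min. Acetonitrile quench with internal standard, centrifugation, LC/MS/MS. Percent consumed normalised to 0 min. Control Supersomes; means of duplicates.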

CYP4A11 = CYP4A11 (Homo sapiens, UniProt Q02928); test: DB289 consumption by recombinant CYP4A11; type: in vitro ADME; conditions: 3.0 μM DB289, 50 pmol/ml P450, 15 min
Chain of CYP4A11 (Q02928 5-519): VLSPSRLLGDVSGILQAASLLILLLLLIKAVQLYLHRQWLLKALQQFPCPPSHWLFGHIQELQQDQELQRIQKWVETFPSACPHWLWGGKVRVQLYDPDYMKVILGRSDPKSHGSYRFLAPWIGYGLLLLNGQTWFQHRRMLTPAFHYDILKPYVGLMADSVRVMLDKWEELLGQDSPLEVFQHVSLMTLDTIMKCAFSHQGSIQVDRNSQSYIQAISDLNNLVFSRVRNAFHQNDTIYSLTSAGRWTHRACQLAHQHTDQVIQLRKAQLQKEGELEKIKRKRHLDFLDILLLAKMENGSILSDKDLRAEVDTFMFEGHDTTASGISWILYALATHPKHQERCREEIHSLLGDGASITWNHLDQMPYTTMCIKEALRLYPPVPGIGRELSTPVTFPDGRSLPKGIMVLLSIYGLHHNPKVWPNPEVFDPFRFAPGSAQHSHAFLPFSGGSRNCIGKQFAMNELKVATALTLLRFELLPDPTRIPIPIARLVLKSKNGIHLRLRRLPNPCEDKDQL

[3] = Incubation of DB289 with pooled human liver microsomes; type: in vitro ADME; conditions: 15 μM DB289, 0.2 mg/ml HLMs, NADPH
Summary of the method: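 Pooled liver microsomes (50 donors, mixed gender) at 0.2 mg/ml with 15 μM substrate in a 1 ml mix, equilibrated 5 min at 37°C, then started with NADPH. Aliquots taken at 0, 5, 15, 30 and 120 min into ice-cold acetonitrile. LC/UV at 359 nm against an external 0.1–15 μM calibration; metabolites identified by retention time versus synthetic standards. Single determination; controls lacked NADPH, protein or substrate.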

[4] = biological target: recombinant human CYP2C18 (Homo sapiens, UniProt P33260); test: DB289 consumption by recombinant CYP2C18; type: in vitro ADME; conditions: 3.0 μM DB289, 50 pmol/ml P450, 15 min
Chain of recombinant human CYP2C18 (P33260 26-490): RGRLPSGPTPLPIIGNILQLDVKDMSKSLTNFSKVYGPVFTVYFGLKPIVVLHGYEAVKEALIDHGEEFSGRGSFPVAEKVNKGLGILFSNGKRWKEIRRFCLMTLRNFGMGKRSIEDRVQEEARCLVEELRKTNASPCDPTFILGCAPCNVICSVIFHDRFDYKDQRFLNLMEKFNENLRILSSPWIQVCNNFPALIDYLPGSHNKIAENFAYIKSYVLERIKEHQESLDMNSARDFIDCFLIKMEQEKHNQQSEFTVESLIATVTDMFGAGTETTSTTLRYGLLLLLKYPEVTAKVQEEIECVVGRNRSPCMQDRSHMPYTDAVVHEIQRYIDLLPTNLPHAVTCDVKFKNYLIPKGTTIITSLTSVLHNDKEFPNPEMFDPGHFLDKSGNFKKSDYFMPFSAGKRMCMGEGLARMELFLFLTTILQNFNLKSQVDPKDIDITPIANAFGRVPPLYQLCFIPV

[5] = biological target: recombinant human CYP4F3A (Homo sapiens, UniProt Q08477); test: DB289 consumption by recombinant CYP4F3A; type: in vitro ADME; conditions: 3.0 μM DB289, up to 120 min
Chain of recombinant human CYP4F3A (Q08477 whole entry): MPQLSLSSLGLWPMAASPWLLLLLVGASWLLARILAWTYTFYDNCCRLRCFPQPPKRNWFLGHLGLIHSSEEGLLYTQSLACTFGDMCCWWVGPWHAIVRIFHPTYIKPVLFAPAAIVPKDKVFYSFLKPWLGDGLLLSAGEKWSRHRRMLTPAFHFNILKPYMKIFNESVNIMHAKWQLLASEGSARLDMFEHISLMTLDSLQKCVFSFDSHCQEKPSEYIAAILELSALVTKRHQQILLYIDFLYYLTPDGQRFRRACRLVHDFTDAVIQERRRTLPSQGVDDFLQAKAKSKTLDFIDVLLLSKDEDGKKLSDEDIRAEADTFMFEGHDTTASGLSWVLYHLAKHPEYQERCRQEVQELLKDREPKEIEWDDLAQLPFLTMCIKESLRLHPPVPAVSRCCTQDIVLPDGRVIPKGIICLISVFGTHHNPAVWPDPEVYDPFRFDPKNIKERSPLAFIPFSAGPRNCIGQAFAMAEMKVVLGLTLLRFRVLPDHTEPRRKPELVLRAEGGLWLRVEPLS

recombinant human CYP2C8 = recombinant human CYP2C8 (Homo sapiens, UniProt P10632); test: DB289 consumption by recombinant CYP2C8; type: in vitro ADME; conditions: 3.0 μM DB289, 100 pmol/ml P450, 15 min
Chain of recombinant human CYP2C8 (P10632 whole entry): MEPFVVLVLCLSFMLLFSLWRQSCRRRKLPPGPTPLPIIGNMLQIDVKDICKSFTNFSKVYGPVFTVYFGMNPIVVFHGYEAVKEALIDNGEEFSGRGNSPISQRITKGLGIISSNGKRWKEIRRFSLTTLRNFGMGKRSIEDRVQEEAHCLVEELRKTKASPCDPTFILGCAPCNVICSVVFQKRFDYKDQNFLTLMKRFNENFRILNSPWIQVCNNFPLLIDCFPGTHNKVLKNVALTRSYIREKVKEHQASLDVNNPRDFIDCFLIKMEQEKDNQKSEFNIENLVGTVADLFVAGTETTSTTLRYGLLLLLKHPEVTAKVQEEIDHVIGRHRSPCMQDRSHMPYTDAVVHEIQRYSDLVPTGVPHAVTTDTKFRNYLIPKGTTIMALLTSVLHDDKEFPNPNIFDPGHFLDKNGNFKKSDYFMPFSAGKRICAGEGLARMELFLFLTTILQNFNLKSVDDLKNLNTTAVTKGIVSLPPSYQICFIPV
Summary of the method: as §2

recombinant human CYP1A1 = recombinant human CYP1A1 (Homo sapiens, UniProt P04798); test: DB289 consumption by recombinant CYP1A1; type: in vitro ADME; conditions: 3.0 μM DB289, 50 pmol/ml P450, 15 min
Summary of the method: as §2

recombinant human CYP3A5 = recombinant human CYP3A5 (Homo sapiens, UniProt P20815); test: DB289 consumption by recombinant CYP3A5; type: in vitro ADME; conditions: 3.0 μM DB289, 50 pmol/ml P450, 15 min
Chain of recombinant human CYP3A5 (P20815 whole entry): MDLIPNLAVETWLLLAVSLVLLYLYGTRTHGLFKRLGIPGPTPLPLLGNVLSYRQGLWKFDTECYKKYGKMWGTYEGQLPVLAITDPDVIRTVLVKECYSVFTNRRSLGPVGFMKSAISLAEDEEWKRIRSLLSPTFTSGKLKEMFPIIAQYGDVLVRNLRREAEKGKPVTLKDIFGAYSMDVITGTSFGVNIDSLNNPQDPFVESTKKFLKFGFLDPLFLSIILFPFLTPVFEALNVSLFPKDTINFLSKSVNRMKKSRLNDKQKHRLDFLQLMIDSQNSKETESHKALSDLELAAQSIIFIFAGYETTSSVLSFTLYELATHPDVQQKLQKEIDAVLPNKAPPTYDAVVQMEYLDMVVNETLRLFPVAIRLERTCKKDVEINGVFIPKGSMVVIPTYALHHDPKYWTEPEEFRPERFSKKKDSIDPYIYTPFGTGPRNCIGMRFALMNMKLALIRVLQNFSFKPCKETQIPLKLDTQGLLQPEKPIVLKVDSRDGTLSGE
Summary of the method: as §2

recombinant human CYP1A2 [6] = biological target: T2, recombinant human CYP1A2 (Homo sapiens, UniProt P05177); test: Kinetics of M1 formation by recombinant CYP1A2; type: in vitro ADME
T2 sequence (P05177 2-516 limits assumed): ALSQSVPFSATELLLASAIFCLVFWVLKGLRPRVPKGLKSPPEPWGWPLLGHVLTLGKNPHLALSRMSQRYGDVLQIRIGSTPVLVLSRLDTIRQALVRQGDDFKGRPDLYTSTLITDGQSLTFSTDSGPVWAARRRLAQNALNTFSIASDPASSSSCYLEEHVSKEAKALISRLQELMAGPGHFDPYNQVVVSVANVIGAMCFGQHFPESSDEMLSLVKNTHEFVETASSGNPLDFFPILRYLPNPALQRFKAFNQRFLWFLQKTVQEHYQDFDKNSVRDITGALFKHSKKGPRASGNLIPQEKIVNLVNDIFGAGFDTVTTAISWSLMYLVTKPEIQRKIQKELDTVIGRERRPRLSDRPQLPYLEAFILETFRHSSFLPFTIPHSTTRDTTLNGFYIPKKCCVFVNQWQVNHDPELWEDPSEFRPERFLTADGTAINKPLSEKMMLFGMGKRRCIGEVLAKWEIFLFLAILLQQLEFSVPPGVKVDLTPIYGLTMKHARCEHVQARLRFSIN
Summary of the method: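 Recombinant P450 (10–50 pmol/ml) with substrate from 0.05 μM upward, under initial-rate conditions (<20% consumption). 250 μl at 37°C, started with NADPH after 5 min equilibration. Run times: 2 min for CYP1A1/1A2; 5 min for CYP1B1, 2J2 and 4F2; 15 min for CYP2C8, 4F3B and 4F12. M1 measured by LC/MS/MS. Mean of duplicates fitted to Michaelis-Menten; CLint = Vmax/Km.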

[7] = Kinetics of M1 formation by pooled HLMs; type: in vitro ADME, human
Summary of the method: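 Initial-rate conditions (<20% substrate consumption). Pooled microsomes at 0.02 mg/ml with substrate from 0.05 μM upward, in 250 μl. Equilibrated 5 min at 37°C, started with NADPH, run 3 min. M1 measured by LC/MS/MS. Mean of duplicates fitted to Michaelis-Menten by nonlinear regression, with an Eadie-Hofstee plot; CLint = Vmax/Km.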

CYP2C19 = CYP2C19 (Homo sapiens, UniProt P33261); test: DB289 consumption by recombinant CYP2C19; type: in vitro ADME; conditions: 3.0 μM DB289, 50 pmol/ml P450, 15 min
Summary of the method: as §2

[8] = oral; ref Yeates, 2003; cited from earlier work
recombinant human CYP1A2 [9] = biological target: T2, recombinant human CYP1A2; test: DB289 consumption by recombinant CYP1A2; type: in vitro ADME; conditions: 3.0 μM DB289, 50 pmol/ml P450, 15 min
Summary of the method: as §2

CYP2E1 = CYP2E1 (Homo sapiens, UniProt P05181); test: Inhibition of P450 activities by DB289: lauric acid 11-hydroxylation; type: in vitro ADME; conditions: 3.0 μM DB289, pooled HLMs 0.25 mg/ml
Summary of the method: as §1

[10] = DB289 consumption in 10 individual HLM samples, correlation analysis; type: in vitro ADME, human; conditions: 0.3 μM DB289
Summary of the method: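 Ten individual human liver microsome samples, each characterised by the supplier for P450 marker activities. Standard NADPH incubations at 37°C began with 0.3 μM substrate. Rate of disappearance measured by LC/MS/MS and plotted against each P450 marker activity. Pearson r calculated; p < 0.05 taken as significant.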

T1 sequence (P11712 whole entry): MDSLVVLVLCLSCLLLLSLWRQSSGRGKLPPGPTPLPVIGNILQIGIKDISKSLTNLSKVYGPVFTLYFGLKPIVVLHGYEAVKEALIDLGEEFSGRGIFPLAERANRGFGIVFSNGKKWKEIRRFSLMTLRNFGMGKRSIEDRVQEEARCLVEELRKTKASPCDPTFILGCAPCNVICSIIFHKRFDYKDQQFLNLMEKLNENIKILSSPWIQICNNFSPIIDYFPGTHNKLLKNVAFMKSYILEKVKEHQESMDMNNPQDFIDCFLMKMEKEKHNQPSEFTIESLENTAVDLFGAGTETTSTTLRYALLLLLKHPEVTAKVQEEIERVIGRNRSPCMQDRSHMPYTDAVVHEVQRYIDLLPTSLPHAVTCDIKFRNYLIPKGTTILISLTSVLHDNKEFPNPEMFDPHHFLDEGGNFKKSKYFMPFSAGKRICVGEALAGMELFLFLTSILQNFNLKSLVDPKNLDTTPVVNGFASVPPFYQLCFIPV

CON=C(N)c1ccc(-c2ccc(-c3ccc(C(N)=NOC)cc3)o2)cc1 [DB289, 2,5-bis(4-amidinophenyl)furan-bis-O-methylamidoxime]
inhibition of CYP2C9 activity (CYP2C9 [1]): 20−25%
percentage of substrate consumed (CYP2D6): 9%
percentage of substrate consumed (CYP2C9 [2]): less than 5%
percentage of substrate consumed (recombinant human CYP2B6): less than 5%
inhibition of CYP3A activity (CYP3A4/5): minimal to no inhibition
percentage of substrate consumed (recombinant human CYP1B1): 46%
percentage of substrate consumed (recombinant human CYP3A7): less than 5%
percentage of substrate consumed (CYP4A11): less than 5%
half-life in pooled HLM [3]: 12 min
time by which DB289 was completely consumed [3]: ≤ 120 min
percentage of substrate consumed [4]: less than 5%
DB289 consumption [5]: little DB289 consumption
percentage of substrate consumed (recombinant human CYP2C8): 5%
percentage of substrate consumed (recombinant human CYP1A1): 82%
percentage of substrate consumed (recombinant human CYP3A5): 8%
efficiency of CYP1A2 relative to CYP3A4, 2D6, 2E1, or 3A5 (intrinsic or maximal clearance) (recombinant human CYP1A2 [6]): ≥ 300 fold
Vmax ([7]; DB289 O-demethylation in HLMs): 3770 pmol/min/mg protein
Vmax ([7]; M1 formation, 0.02 mg/ml HLM, 3 min): 3.8 nmol/min/mg protein
Vmax ([7]; M1 formation, 0.02 mg/ml HLM, 3 min, total P450): 10.5 nmol/min/nmol P450
percentage of substrate consumed (CYP2C19): less than 5%
tolerability [8]: well tolerated, with no serious side effects
percentage of substrate consumed (recombinant human CYP1A2 [9]): 61%
inhibition of CYP2E1 activity (CYP2E1): minimal to no inhibition
variation of rate of DB289 consumption among 10 individual HLMs [10]: 4 fold
